Measurements taken from ChEMBL document CHEMBL4342526, “Exploration of the Structural Space in 4(3H)-Quinazolinone Antibacterials” (J Med Chem, 2020).
Values after ≈ are worked out from the molar mass of the structure shown.

What was measured:
[1] = Solubility of the compound in water; format: physicochemical; settings: buffer
[2] = Selectivity index, ratio of IC50 for human HeLa cells to MIC for clindamycin/erythromycin/spectinomycin-resistant mec-positive Staphylococcus aureus NRS70; format: toxicity
Summary of the method: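 HeLa cytotoxicity by XTT assay in triplicate, IC50 by nonlinear regression; ratio IC50 over broth microdilution MIC against NRS70.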

Staphylococcus aureus [3] = assay: Antibacterial activity against clindamycin/erythromycin/spectinomycin-resistant mec-positive Staphylococcus aureus NRS70 measured after 16 to 20 hrs by microdilution method; format: functional
Summary of the method: (§1)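 CLSI broth microdilution; two-fold serial compound dilutions in triplicate in cation-adjusted Mueller–Hinton broth with 2% NaCl, inoculum 5 × 10^5 CFU/mL; 37 °C for 16–20 h; MIC = lowest concentration with no visible growth.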

Staphylococcus aureus [4] = assay: Antibacterial activity against multi-drug resistant mecA-positive Staphylococcus aureus ATCC 27660 measured after 16 to 20 hrs by microdilution method; format: functional; summary of the method: as §1
Staphylococcus aureus [5] = assay: Antibacterial activity against multi-drug resistant mec-positive Staphylococcus aureus USA300 measured after 16 to 20 hrs by microdilution method; format: functional; summary of the method: as §1
Staphylococcus aureus [6] = assay: Antibacterial activity against multi-drug resistant mecA-positive Staphylococcus aureus NRS119 measured after 16 to 20 hrs by microdilution method; format: functional; summary of the method: as §1
Staphylococcus aureus [7] = assay: Antibacterial activity against Staphylococcus aureus ATCC 29213 measured after 16 to 20 hrs in presence of bovine serum albumin by microdilution method; format: functional
Summary of the method: (§2)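 S. aureus ATCC29213 MIC was run by CLSI microdilution in cation-adjusted Mueller–Hinton broth plus 2% NaCl, with and without 0.5% bovine serum albumin. Compounds were two-fold serially diluted in triplicate, inoculum was 5 × 10^5 CFU/mL, and plates were incubated at 37 °C for 16–20 h. The endpoint was the lowest concentration with no visible growth.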

HeLa = assay: Cytotoxicity against human HeLa cells assessed as reduction in cell viability measured after 16 hrs by XTT assay; format: cell-based
Summary of the method: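 HeLa cells (ATCC CCL-2), run in triplicate. Viability was read by XTT, and IC50 was obtained by nonlinear regression.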

[8] = Protein binding in human plasma at 10 uM measured after 6 hrs UV-UPLC based rapid equilibrium dialysis method; format: ADME, cell-free
Summary of the method: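 Rapid equilibrium dialysis: human plasma was cleared by centrifugation and spiked from a 1 mM DMSO stock to a final 10 μM, against 0.1 M PBS pH 7.4. Dialysis ran 6 h at 37 °C with orbital shaking. Buffer (free) and plasma (total) aliquots were mixed with internal standard in acetonitrile and measured by UPLC-UV at 285 nm. B% = (Cp−Cf)/Cp×100.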

Staphylococcus aureus [9] = assay: Antibacterial activity against Staphylococcus aureus ATCC 29213 measured after 16 to 20 hrs by microdilution method; format: functional
Summary of the method: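 CLSI broth microdilution: two-fold serial dilutions in triplicate in cation-adjusted Mueller–Hinton broth with 2% NaCl, inoculum 5 × 10^5 CFU/mL, incubated at 37 °C for 16–20 h. MIC is the lowest concentration preventing visible growth.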

Staphylococcus aureus [10] = assay: Selectivity ratio of MIC for Staphylococcus aureus ATCC 29213 in presence of bovine serum albumin to MIC for Staphylococcus aureus ATCC 29213 in absence of bovine serum albumin; format: functional; summary of the method: as §2
[11] = Clearance in ICR mouse at 5 mg/kg, iv by UV-UPLC analysis; format: ADME, organism-based; settings: in vivo
Summary of the method: (§3)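 Female ICR mice, 6–8 weeks old, 20–25 g. Each received 50 μL by tail-vein injection (5 or 10 mg/kg) of a filter-sterilized 2 or 4 mg/mL solution in 20% DMSO/10% Tween-80/70% water. Terminal blood was collected and plasma harvested by centrifugation. Plasma was precipitated with acetonitrile containing internal standard, and the supernatant was analyzed by C18 UPLC with UV detection at 285 nm.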

[12] = Clearance in ICR mouse at 5 mg/kg, iv by UV-UPLC analysis relative to hepatic blood flow; format: ADME, organism-based; settings: in vivo; summary of the method: as §3
[13] = AUC (0 to last) in ICR mouse at 5 mg/kg, iv by UV-UPLC analysis; format: ADME, organism-based; parameters: dose 5 mg/kg, route intravenous, time 0 - last; settings: in vivo; summary of the method: as §3

| SMILES | solubility [1] | selectivity ratio [2] | MIC (Staphylococcus aureus [3]) [µg/mL] | MIC (Staphylococcus aureus [4]) [µg/mL] | MIC (Staphylococcus aureus [5]) [µg/mL] | MIC (Staphylococcus aureus [6]) [µg/mL] | MIC (Staphylococcus aureus [7]) [µg/mL] | IC50 (HeLa) [µg/mL] | PPB [8] [%] | MIC (Staphylococcus aureus [9]) [µg/mL] | selectivity ratio (Staphylococcus aureus [10]) | clearance [11] [mL/min/kg] | CL [12] [%] | AUC(0-t) [13] [ng·h/mL] |
| --- | --- | --- | --- | --- | --- | --- | --- | --- | --- | --- | --- | --- | --- | --- |
| N#Cc1ccc(/C=C/c2nc3ccccc3c(=O)n2-c2ccc[n+]([O-])c2)cc1 | Insoluble | > 128 | 1 (≈ 2.73 µM) | 2 (≈ 5.46 µM) | 1 (≈ 2.73 µM) | 4 (≈ 10.9 µM) | 32 | > 128 | 67.9 | 2 (≈ 5.46 µM) |  |  |  |  |
| O=C(O)c1cccc(-n2c(CCc3ccc(F)cc3)nc3ccccc3c2=O)c1 |  | 40 |  | 4 (≈ 10.3 µM) | 1 (≈ 2.57 µM) | 4 (≈ 10.3 µM) | 8 | 79 (≈ 203 µM) | > 99.9 | 2 (≈ 5.15 µM) | <=4 |  |  |  |
| N#Cc1ccc(/C=C/c2nc3ccccc3c(=O)n2-c2cccc(C(=O)O)c2)s1 |  | 28 | 4 (≈ 10 µM) | 4 (≈ 10 µM) | 4 (≈ 10 µM) | 4 (≈ 10 µM) | 32 | 110 (≈ 275 µM) | 99.2 | 4 (≈ 10 µM) |  |  |  |  |
| O=C(O)c1cccc(-n2c(/C=C/c3ccc(Cl)cc3)nc3ccccc3c2=O)c1 |  | 200 | 0.25 (≈ 0.621 µM) | 0.25 (≈ 0.621 µM) | 0.125 (≈ 0.31 µM) | 0.125 (≈ 0.31 µM) | 1 | 50 (≈ 124 µM) | > 99.9 | 0.25 (≈ 0.621 µM) | <=4 |  |  |  |
| O=C(O)c1cccc(-n2c(/C=C/c3ccc(Cl)s3)nc3ccccc3c2=O)c1 |  | 360 | 0.5 (≈ 1.22 µM) | 0.5 (≈ 1.22 µM) | 1 (≈ 2.45 µM) |  | 4 | 180 (≈ 440 µM) | 99.3 | 0.5 (≈ 1.22 µM) |  |  |  |  |
| N#Cc1ccc(/C=C/c2nc3ccccc3c(=O)n2-c2cccc(S(N)(=O)=O)c2)cc1 |  | > 1070 | 0.06 (≈ 0.14 µM) | 0.06 (≈ 0.14 µM) | 0.06 (≈ 0.14 µM) | 0.125 (≈ 0.292 µM) | 0.5 | > 64 | 97.1 | 0.25 (≈ 0.583 µM) | <=4 | 98 | > 10 | 850 |
| N#Cc1ccc(/C=C/c2nc3ccccc3c(=O)n2-c2cccc(C(N)=O)c2)cc1 | Insoluble | > 64 |  |  | 1 (≈ 2.55 µM) | 32 (≈ 81.5 µM) | 16 | > 128 | 97.1 | 2 (≈ 5.1 µM) |  |  |  |  |
| C#Cc1ccc(/C=C/c2nc3ccccc3c(=O)n2-c2cccc(S(N)(=O)=O)c2)cc1 |  | 1020 |  |  |  | 0.06 (≈ 0.14 µM) | 0.5 | 61 (≈ 143 µM) | 98.2 |  |  | 28.2 | > 10 | 2970 |
| N#Cc1ccc(/C=C/c2nc3ccccc3c(=O)n2-c2ccccc2O)cc1 | Insoluble | 667 | 0.06 (≈ 0.164 µM) | 0.25 (≈ 0.684 µM) | 0.03 (≈ 0.0821 µM) |  | 0.125 | 40 (≈ 109 µM) | 98.1 | 0.015 (≈ 0.0411 µM) |  |  |  |  |
